In the library only some 2.4% were active in any assay of this set; here they are far more common.
ABHD4 inh = inhibits mouse alpha/beta hydrolase domain 4; Q8VD66; purified mABHD4, FP-Rh probe fluorescence polarization; inhibition, % at 8.92 µM; 370,000 compounds, 0.54% hits; AID 720543;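 active means inhibition exceeding the mean over every tested compound plus 3 SD, cut at about 30% in these data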
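Assay system: mABHD4 protein; medium: HEPES pH 7.0, NaCl, Pluronic buffer; dosing: 8.92 µM, single dose; schedule: 45 min + 60 min at 25 °C; signal: FP readout, ex 525 nm / em 598 nm; read-out: normalized percent inhibition of probe labeling; repeats: single replicate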
PRMT1 FP inh = blocks human protein arginine methyltransferase 1; 370,000 compounds, 1.3% hits; inhibition, % at 2.79 µM; Q99873; recombinant PRMT1, activity-based probe fluorescence polarization; AID 652257;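 active means inhibition above about 21% made by adding two undisclosed values, limit read from the data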
SIAE primary = human SIAE inhibition, primary screen; Q9HAT2; SIAE FP-Rh probe binding, fluorescence polarization; inhibition, % at 9.66 µM; 370,000 compounds, 0.69% hits;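 active means inhibition above a cutoff: mean of compounds within the control limits plus 3 SD of those, cut at about 17% in these data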
JMJD2C inh = inhibitors of human GASC-1 (JMJD2C) demethylase; GST-JMJD2C(1-420) H3K9me3 demethylation, DELFIA europium; AID 2099; Q9H3R0; inhibition, % at 2.35 µM; 330,000 compounds, 0.069% hits;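 active means more than half of a compound's replicate wells show inhibition beyond 50%, single wells judged on their own value; inconclusive means some, but no more than half, of replicates pass 50% inhibition; inactive means no replicate passes 50% inhibition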;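 further: signal counts dimethyl H3K9 product captured on neutravidin plate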
HTRA1 inhibitor = blocks human HTRA1 serine peptidase; Q92743; recombinant HTRA1, FP-rhodamine activity-based probe, fluorescence polarization; inhibition, % at 5.96 µM; 340,000 compounds, 0.5% hits; in the data active means inhibition above about 36%
Target sequence (Q92743 whole entry, looked up): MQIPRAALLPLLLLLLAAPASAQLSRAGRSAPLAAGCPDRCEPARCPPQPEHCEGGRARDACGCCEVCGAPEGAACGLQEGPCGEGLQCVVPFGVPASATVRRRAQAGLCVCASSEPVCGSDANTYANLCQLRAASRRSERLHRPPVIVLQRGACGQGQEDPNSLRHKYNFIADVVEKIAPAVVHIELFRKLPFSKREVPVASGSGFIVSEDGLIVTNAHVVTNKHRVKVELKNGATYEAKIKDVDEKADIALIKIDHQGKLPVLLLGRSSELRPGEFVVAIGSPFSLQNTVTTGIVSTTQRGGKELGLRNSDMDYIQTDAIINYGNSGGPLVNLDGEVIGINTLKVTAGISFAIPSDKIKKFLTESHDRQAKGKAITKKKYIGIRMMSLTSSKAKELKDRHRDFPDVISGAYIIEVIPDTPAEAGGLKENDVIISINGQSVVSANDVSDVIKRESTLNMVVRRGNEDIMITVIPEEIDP
PRMT1 confirm = confirmation of human PRMT1 inhibitors; shares compounds with PRMT1 FP inh; recombinant His-PRMT1, activity-based probe fluorescence polarization; inhibition, % at 2.79 µM; 3,300 compounds, 42% hits;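 active means mean inhibition across replicates above the hit cutoff derived for the earlier primary screen, cut at about 22% in these data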
A number is an active result; 0 = inactive; ? = inconclusive; - = no result given.

SMILES	ABHD4 inh	PRMT1 FP inh	SIAE primary	JMJD2C inh	HTRA1 inhibitor	PRMT1 confirm
O=C(CNC(=O)c1cccs1)OCC(=O)c1ccc([N+](=O)[O-])cc1	0	60.5	0	0	0	50.6
O=C(NC1CCCC1)C1C(c2ccc(C(F)(F)F)cc2)=Nc2ccccc2N1C(=O)c1ccccc1 (stereo unspecified)	0	0	0	-	-	-
CC(=O)Nc1cccc(C(=O)NN2C(=O)NC3(CCC(C)CC3)C2=O)c1 (stereo unspecified)	0	0	0	-	0	-
Cc1ccc(OC2CCN(C(=O)[C@H]3O[C@@H](n4ccc(=O)[nH]c4=O)[C@H](O)[C@@H]3O)CC2)cc1	0	0	0	-	-	-
Cc1ccc(-c2cc(C(=O)Nc3cccnc3)c3ccccc3n2)o1	0	46	0	0	0	0
Cc1nnc2n(c1=O)N=C(c1ccc(Cl)cc1)CS2	0	56	0	0	0	57
CCN(CC)C(=O)c1cccc(-c2csc(C(O)(c3ccccc3)C(F)(F)F)n2)c1 (stereo unspecified)	0	0	0	-	-	-
Nc1ccccc1SC(CC(=O)c1ccccc1)c1ccccc1 (stereo unspecified)	-	-	-	-	0	-
Cc1nc2ccc(NC(=O)COc3ccccc3[N+](=O)[O-])cc2s1	0	0	0	0	-	-
COC(=O)c1ccccc1Nc1ccccc1	0	0	0	0	0	-
CCCCCNC(=O)C(c1cccc2ccccc12)n1c(=O)c(-c2ccco2)nc2ccccc21 (stereo unspecified)	0	31.8	0	-	-	0
COC(=O)/C=C1\OC(C2CC2)c2ccccc21 (stereo unspecified)	0	0	0	-	-	-
CC(C)NC(=O)C1(C)CN(S(C)(=O)=O)CC(=O)N1Cc1cccs1 (stereo unspecified)	0	0	0	-	-	-
CCOC(=O)N1CCN(C(=O)c2cc3sccc3n2C)CC1	0	0	0	0	0	-
CCCC(=O)OC12CCCN(C1)/C(=C/c1cccc(Cl)c1)C2 (stereo unspecified)	0	0	0	-	-	-
CC(c1c[nH]c2ccccc12)c1c[nH]c2ccc(Br)cc12 (stereo unspecified)	0	0	0	-	-	-
CC1(C)CC(=O)C2=C(C1)Nc1ccccc1S2	0	0	0	0	0	-
COC(=O)c1ccccc1SC(CC(=O)c1ccccc1)c1ccc(F)cc1 (stereo unspecified)	0	42.6	0	0	0	48.0
Cc1ccc[n+](-c2nc([O-])sc2C=O)c1	0	58	0	0	0	62
Cc1ccc(C(=O)NCC(=O)NCC(=O)OCC(=O)c2ccc([N+](=O)[O-])cc2)cc1	0	62.6	0	0	0	43.5
CC(=O)Nc1cc([N+](=O)[O-])ccc1N1CCOCC1	0	0	0	0	0	-
CC(C)C[C@@H](COCc1ccc([N+](=O)[O-])cc1)N1CCN(C(=O)c2ccc(C(F)(F)F)cc2)CCC1=O	0	0	0	-	-	-
O=C(O)C(Cc1ccccc1)N1C(=O)C=CC1=O (stereo unspecified)	0	52.5	0	-	0	64.4
CCN(CC)CCNC(=O)CSc1c2c(nc3cc(Cl)ccc13)CCCC2	0	0	0	0	0	-
Cc1cccc(N2C(=O)CC(Sc3ccccc3C(=O)O)C2=O)c1 (stereo unspecified)	0	59.5	0	0	0	21.7
SMILES	ABHD4 inh	PRMT1 FP inh	SIAE primary	JMJD2C inh	HTRA1 inhibitor	PRMT1 confirm
O=C(Oc1ccc([N+](=O)[O-])cc1)O[C@H]1CC[C@@]23CCCN2C(=O)CCC[C@H]3C1	0	0	0	-	-	-
CNC(=O)[C@@H](NC(=O)[C@H](CC(C)C)[C@H](O)C(=O)NO)C(C)(C)C	0	0	0	-	-	-
COc1cccc(-c2nc(SC)nc3sc(C(=O)NC(C)(C)C)c(N)c23)c1	0	25	0	0	0	0
O=C1C(=C2CCCCC2)SC(=S)N1Cc1ccco1	0	44.1	0	0	0	39.0
c1coc(C2Nc3ccccc3-c3nc4ccccc4n32)c1 (stereo unspecified)	0	44.8	0	0	0	0
CCOC(=O)C1CCN(C2CC(=O)N(c3ccc(OCC)cc3)C2=O)CC1 (stereo unspecified)	0	45	0	0	0	0
COC(=O)c1ccncc1N	0	0	0	0	0	-
N#Cc1ccc(Cn2ccc3ccc(-c4ccc5ccn(C(=O)C6CCCCC6)c5c4)cc32)cc1	0	0	0	-	-	-
CCN=C(NCC)SC1CC(=O)N(CCc2ccccc2)C1=O (stereo unspecified)	0	35	0	0	-	0
COc1ccc(S(=O)(=O)c2c(N)n(Cc3ccco3)c3nc4ccccc4nc23)cc1	0	27.5	0	0	0	0
CCCCNC(=S)Nc1cccc(C(C)=O)c1	0	0	0	0	0	-
Cc1ccc(/C(O)=C/C(=O)C(=O)NNC(=O)C(O)(c2ccccc2)c2ccccc2)cc1	0	0	0	0	0	-
c1ccc(Nc2cccc(Nc3ccccc3)n2)cc1	0	37	0	0	0	42
O=C1CC(N2CCC(c3nc4ccccc4o3)CC2)C(=O)N1Cc1cccs1 (stereo unspecified)	0	46.9	0	0	0	0
O=C(N/N=C/c1ccc(N2CCCCC2)o1)c1ccccc1[N+](=O)[O-]	0	31	0	0	0	0
O=C(CSc1nccn(-c2ccc(F)c(Cl)c2)c1=O)NC1CCCC1	0	32	0	0	0	39
Cc1nnc(SCC2=C(C(=O)O)N3C(=O)C(NC(=O)COc4ccccc4)C3SC2)s1 (stereo unspecified)	0	38	0	-	0	69
Nc1ccc(-n2cc(-c3ccccc3)[nH]c2=S)cc1	0	45	0	0	0	0
CCOC1=C2CN(S(=O)(=O)c3ccc(C)cc3)[C@H](c3ccccc3)C[C@@H]2N(S(=O)(=O)c2ccccc2C)[C@H](c2ccccc2)C1	0	0	0	-	-	-
CCn1c(SCC(=O)c2ccccc2)nc2sc3c(c2c1=O)CCN(C)C3	0	55.0	0	0	0	0
COc1cccc(C(NC(C)=O)c2ccc3cccnc3c2O)c1 (stereo unspecified)	0	0	0	0	0	-
CCC(COC)Oc1cc(NCc2ccccc2)c2ncn(C(C)C)c2c1 (stereo unspecified)	0	0	0	0	0	-
CCC[n+]1c(C)sc2c(OC)ccc(OC)c21	0	40	0	0	0	0
COc1cc(OC)cc(C(=O)Nc2nc(CC(=O)NCc3ccccc3OC)cs2)c1	0	0	0	0	0	-
Cc1cc(C)nc(SSc2nc(C)cc(C)n2)n1	0	89.1	0	0	0	82.4
O=C1N(Cc2ccccc2)c2ccccc2C12CCCc1sc(CCc3ccccc3)nc12 (stereo unspecified)	0	0	0	-	-	-
Cc1cnc(NC(=O)CCCc2nc3ccccc3s2)s1	0	49	0	0	0	0
